# TAAR1 antag: human TAAR1 antagonism; CHO RD-HGA16 TAAR1, Fluo-8 calcium fluorescence, antagonist; 360,000 compounds, 1.5% hits; inhibition, % at 3 µM; Q96RJ0;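 active = inhibition above a per-plate cutoff, the mean inhibition of test compounds on that plate plus 3 SD, cut at about 49% in these data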;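 also: 0% = DMSO plus EC80 beta-PEA response and 100% = DMSO alone without agonist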
#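 Assay system: CHO-derived RD-HGA16 cells stably expressing human TAAR1 plus Gα16. Timing: 140 s kinetic read after compound, 140 s after agonist. Technique: kinetic Fluo-8 calcium fluorescence measurement. Measure: % inhibition of agonist calcium response.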
# OXTR potentiator: human OXTR potentiation | AID 2445 | activation, % at 3 µM | CHO-OTR cells, Fluo-8 calcium fluorescence, potentiator mode; 0% = oxytocin EC15, 100% = EC100 | 320,000 compounds, 0.061% hits | P30559;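 active = activation above that plate's cutoff, the mean activation of tested compounds plus 3 SD, cut at about 6.6% in these data, passing the limit was not always enough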;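 also: 100% uses oxytocin at 75 nM as the full agonist control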
#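 Assay system: CHO cell line stably expressing human OTR. Reagent: EC15 oxytocin agonist. Dosing: single dose, 3.0 µM nominal final compound concentration. Timing: compound 6 min at room temperature before oxytocin, 100 s read. Signal: kinetic Fluo-8 calcium fluorescence. Controls: oxytocin EC15 low and EC100 high.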
# V1R ag counter: activates human V1a receptor in oxytocin agonist counter-screen. P37288. CHO-V1R cells, Fluo-8 calcium fluorescence, agonist mode; 0% DMSO, 100% 3 nM vasopressin. activation, % at 3 µM. 320,000 compounds, 0.25% hits;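 active = activation above the mean activation of all tested compounds plus 3 SD, per screening run, cut at about 20% in these data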;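 also: signal is peak over basal fluorescence ratio across a 100 second FLIPR read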
# Target sequence (P37288 whole entry, looked up): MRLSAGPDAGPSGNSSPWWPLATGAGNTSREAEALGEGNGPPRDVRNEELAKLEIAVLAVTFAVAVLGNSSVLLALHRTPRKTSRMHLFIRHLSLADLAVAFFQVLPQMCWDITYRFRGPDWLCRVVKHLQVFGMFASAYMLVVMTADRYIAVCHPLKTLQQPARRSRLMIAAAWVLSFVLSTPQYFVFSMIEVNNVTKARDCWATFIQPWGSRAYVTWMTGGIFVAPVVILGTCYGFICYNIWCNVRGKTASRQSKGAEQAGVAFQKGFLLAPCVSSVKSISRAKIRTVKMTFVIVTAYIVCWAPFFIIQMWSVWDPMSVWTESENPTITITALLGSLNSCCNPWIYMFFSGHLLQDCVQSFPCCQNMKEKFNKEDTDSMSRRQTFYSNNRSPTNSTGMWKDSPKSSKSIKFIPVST
# OXTR agonist: agonists of human oxytocin receptor. CHO-OTR cells, Fluo-8 calcium fluorescence; normalized: DMSO 0%, oxytocin 100%. P30559. 320,000 compounds, 0.32% hits. activation, % at 3 µM;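 active = activation above the mean of all tested compounds plus 3 SD, cutoff set per screening run, cut at about 20% in these data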;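 also: peak over basal fluorescence ratio from a 100 s FLIPR kinetic read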
# TAAR1 agonist: agonists of human TAAR1; Q96RJ0; 360,000 compounds, 0.99% hits; AID 624467; CHO RD-HGA16 TAAR1, Fluo-8 calcium fluorescence; vehicle wells 0%, saturating PEA agonist 100%; activation, % at 3 µM;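 active = activation above the mean activation of all test compounds in the run plus 3 SD, cut at about 38% in these data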
#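 Assay system: CHO-derived RD-HGA16 cells with stable Gα16 and human TAAR1; timing: 17-24 h seeding, 75 min 37 °C dye, 30 min RT; read-out: % activation from peak over basal fluorescence ratio, DMSO-to-PEA scaled; measured by: kinetic Fluo-8 calcium fluorescence; benchmarks: low control DMSO, high control PEA (EC100); doses: 3 µM single concentration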
# * = called active by the depositor; . = no result given. Shown are actives, neighbours in structure and some others; about 2.3% of the full set was active somewhere.
SMILES,TAAR1 antag,OXTR potentiator,V1R ag counter,OXTR agonist,TAAR1 agonist
CS(=O)(=O)N1CCc2cc(-c3csc(NC(=O)Cc4cccs4)n3)ccc21,50.4*,-10.8,6.9,6.3,14.4
NC(Cc1ccccc1)c1csc(NC(=O)c2cccc(OC(F)(F)F)c2)n1 (stereo not drawn),12.1,.,.,.,44.6*
COc1cc2[nH]c(C(=O)N3CCN(c4ccccc4F)CC3)cc2c(OC)c1OC,-14.4,-9.2,1.5,-0.7,-1.4
Cc1cc(NC(=O)NC(=O)c2ccccc2NC(=O)C(C)N)ccc1Oc1ncc(Br)cn1 (stereo not drawn),-7.3,.,.,.,43.5*
O=C(NCCc1cccs1)C1CCC(=O)N(CCc2cccc(F)c2)C1 (stereo not drawn),-9.6,-13.3,0.2,-1.7,41.8*
CC(=O)Nc1cc(-c2ccccc2)cn2c(-c3cccc(C(C)=O)c3)cnc12,49.3*,.,.,.,-1.0
CC1CCCC(C)N1S(=O)(=O)c1ccc(Cl)cc1 (stereo not drawn),4.5,-6.0,-1.9,-2.6,1.2
COc1cccc(Nc2nc(C(N)Cc3ccc(Cl)cc3)cs2)n1 (stereo not drawn),55.2*,.,.,.,64.5*
CC(=O)c1cccc(NC(=O)c2ccc(N(C)S(=O)(=O)c3ccc(C)cc3)cc2)c1,54.9*,-10.2,8.1,2.1,6.9
CC(=O)Nc1ccc(S(=O)(=O)N(C)c2ccc(OCC(=O)Nc3ccccc3C(C)=O)cc2)cc1,55.0*,.,.,.,13.0
Cc1ccc(NC(=O)c2ccc(OC(=O)c3ccco3)cc2)cc1,-3.3,-6.6,0.7,0.2,3.5
CCCCCCCCCCCCCCCC[n+]1cccc(C(=O)N(CC)CC)c1,41.8,-18.6,23.5*,37.4*,7.8
O=C(NNC(=O)c1ccccc1F)c1ccc(NS(=O)(=O)c2ccc(F)cc2)cc1,-2.2,.,.,.,-0.3
CCOC(=O)C1=C(COC(=O)/C=C/c2ccc(F)cc2)NC(=O)NC1C (stereo not drawn),55.3*,.,.,.,18.4
N#C/C(=C\c1ccc(-c2ccc(F)cc2)o1)C(=O)Nc1nc(-c2cccs2)cs1,-8.8,-9.8,-0.1,-0.7,0.1
Cc1ccc(NC(=O)CCCCCCCCCCC2COCCO2)c(C)c1 (stereo not drawn),7.0,-0.3,1.4,-1.3,0.2
COc1cccc(Nc2nc(C(N)CC(C)C)cs2)n1 (stereo not drawn),-12.6,.,.,.,42.4*
COc1ccc(CNC(=O)CN(Cc2ccc(Cl)cc2)S(=O)(=O)c2ccccc2)cc1,28.9,-11.4,0.0,0.5,22.4
COc1cccc(CN2CCC(C(=O)Nc3ccc(-c4cccc(C)c4)cc3)CC2)c1O,12.4,-12.2,6.1,12.4,37.9*
CCCOc1ccc(N2C(=O)CC(NCc3ccc(S(N)(=O)=O)cc3)C2=O)cc1 (stereo not drawn),-3.9,1.0,0.4,-0.8,0.6
CCOc1ccc(NC(=O)CNC(=O)c2nn(-c3ccc(OC)c(OC)c3)c(=O)c3ccccc23)cc1,46.4,-11.1,4.2,2.7,21.2
Cc1ccccc1C(=O)Nc1cccc(-c2ccc(N3CCOCC3)nn2)c1,4.2,3.1,0.1,1.0,4.3
Cn1ncc2c(Nc3ccc([N+](=O)[O-])cc3)nc(Cl)nc21,-1.8,.,.,.,40.7*
C[C@H]1CN([C@@H](C)CO)C(=O)c2cccc(NC(=O)Nc3ccc(C(F)(F)F)cc3)c2O[C@H]1CN(C)C,4.9,-7.1,2.3,0.4,8.5
O=C(Nc1cccc(-n2cnnn2)c1)c1cc(Cl)nc(Cl)c1,29.5,-5.7,6.7,6.3,48.8*
SMILES,TAAR1 antag,OXTR potentiator,V1R ag counter,OXTR agonist,TAAR1 agonist
c1ccc2c(c1)OCCOCCOc1ccccc1OCCOCCO2,52.7*,-7.2,3.9,4.4,18.2
COc1ccc(CCNC(=O)c2cc(C(=O)c3cc(C)ccc3O)cn(CCc3ccc(OC)cc3)c2=O)cc1,54.3*,-8.1,1.2,0.6,4.1
O=C(Nc1cccc(C(F)(F)F)c1)c1cccc(NS(=O)(=O)c2ccc(O)c(C(=O)O)c2)c1,-18.9,-2.3,-1.4,-0.8,0.0
Cc1cc(NC(=O)COC(=O)C2CC(=O)N(c3ccccc3)C2)no1 (stereo not drawn),-6.3,-10.1,-0.6,0.3,2.6
C[C@H]1CN([C@@H](C)CO)S(=O)(=O)c2ccc(/C=C/c3ccccc3)cc2O[C@H]1CN(C)C(=O)NC1CCCCC1,5.9,.,.,.,0.9
O=C(N/N=C/C(Br)=C\c1ccccc1)c1ccc2nc[nH]c2c1,54.3*,-5.5,0.4,-1.7,9.4
COC(=O)[C@@H](NC(=O)NCc1cccs1)C(C)C,2.8,5.5,0.0,0.0,9.7
CCCCN1C(=O)C(CC(=O)NCCc2ccccn2)CC(C(=O)N(C(C)C)C(C)C)=C1C (stereo not drawn),-14.6,.,.,.,41.6*
